Screening results deposited in PubChem by several laboratories.
PHOSPHO1 inh: PubChem AID 1565; recombinant PHOSPHO1, absorbance phosphatase assay; 290,000 tested, 1.1% active; Phosphoethanolamine/phosphocholine phosphatase (Homo sapiens), Q8TCT1; inhibition, % at 13.3 µM; in the data active means inhibition above about 60%
Target sequence (Q8TCT1 whole entry, looked up): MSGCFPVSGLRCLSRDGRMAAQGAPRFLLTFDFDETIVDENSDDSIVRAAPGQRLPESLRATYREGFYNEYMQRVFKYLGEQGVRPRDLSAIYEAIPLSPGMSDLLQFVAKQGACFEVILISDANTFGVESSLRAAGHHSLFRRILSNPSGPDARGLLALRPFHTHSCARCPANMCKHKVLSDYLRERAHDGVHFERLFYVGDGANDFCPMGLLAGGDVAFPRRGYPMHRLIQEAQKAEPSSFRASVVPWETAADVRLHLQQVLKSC
MrgX1 antag: antagonists of human MrgX1 receptor, primary screen, HEK293 cells, Fluo-4 calcium flux | BAM8-22 antagonism; hits give low values | B-score at 10 µM | 310,000 tested, 1.3% active | AID 588676, 2011;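 active means calcium-response B-score plate-corrected more than 3 library SD below zero, starting fluorescence within 5 deviations, no agonist response on first addition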;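 further: peak minus trough fluorescence over baseline after final BAM8-22 challenge near maximal dose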
Target sequence (Q96LB2 whole entry, looked up): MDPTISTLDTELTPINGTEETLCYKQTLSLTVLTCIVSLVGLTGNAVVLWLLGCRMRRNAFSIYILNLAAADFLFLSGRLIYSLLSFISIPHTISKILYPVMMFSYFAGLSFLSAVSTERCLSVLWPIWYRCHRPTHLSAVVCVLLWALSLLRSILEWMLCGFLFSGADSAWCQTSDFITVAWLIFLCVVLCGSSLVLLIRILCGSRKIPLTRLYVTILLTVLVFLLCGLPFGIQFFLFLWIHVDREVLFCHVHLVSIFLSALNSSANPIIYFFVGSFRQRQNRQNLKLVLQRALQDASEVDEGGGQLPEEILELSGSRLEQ
MrgX1 agonist: agonists of human MrgX1 receptor, primary screen, HEK293 cells, Fluo-4 calcium flux. Fluo-4 calcium fluorescence, agonist mode; hits give high values. B-score at 10 µM. 310,000 tested, 0.44% active. Mas-related G-protein coupled receptor member X1 (Homo sapiens), Q96LB2;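 active means calcium response B-score plate-corrected fluorescence ratio at least 3 library SD, with starting fluorescence B-score inside 5 SD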
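System: HEK293 cells stably expressing human MrgX1 receptor; Dosing: test compound in the initial addition of three; Schedule: overnight plating, then 30 min 37 °C plus 30 min room-temperature dye loading; Detection: kinetic calcium dye fluorescence, Fluo-4 NW; Controls: per-plate positive and negative controls for Z′ factor.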
RGS4 block: RGS4 inhibitors, primary screen, cell-based, HEK293 M3R inducible RGS4, calcium flux; Fluo-4 calcium flux; hits give high values; triggered by carbachol at its EC20; B-score at 10 µM; 310,000 tested, 0.45% active;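 active means B-score, a plate-corrected calcium signal, over three deviations above library mean, with baseline fluorescence within five deviations of library mean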;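 further: RGS4 expression induced by doxycycline in cells with stable M3 receptor; B-score is computed from the integrated fluorescence ratio over baseline after carbachol; higher B-score means a larger calcium signal and so more RGS4 inhibition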
MrgX1 PAM: positive allosteric modulators of MrgX1, primary screen, HEK293 cells, Fluo-4 calcium flux. FDSS; hits give high values. Mas-related G-protein coupled receptor member X1 (Homo sapiens), Q96LB2. 310,000 tested, 0.63% active. B-score at 10 µM;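 active means plate-corrected calcium response at least 3 library SD above typical, normal starting fluorescence, not activating the receptor alone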;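 further: compound read alongside a low EC10 to EC30 dose of BAM8-22 agonist; peak minus trough fluorescence over baseline measured at the second addition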
RGS4 pot: RGS4 potentiators or activators, primary screen, cell-based, HEK293 M3R inducible RGS4, calcium flux; carbachol calcium flux Fluo4; hits give low values; B-score at 10 µM; 310,000 tested, 0.92% active;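 active means B-score of the integrated calcium signal more than 4 SD below the library mean, with starting fluorescence not abnormally high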;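 further: negative B-score means reduced calcium response which marks RGS4 activation or potentiation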
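System – HEK293 FlpIn-TREx cells, stable M3R, doxycycline-inducible RGS4 · Reagent – ECmax carbachol challenge · Times – compound preincubation 20 min at room temperature before agonist · Technique – Fluo4 fluorescence kinetic imaging of calcium · Measure – B score of integrated Fluo4 ratio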
MrgX1 PAM conf: MrgX1 positive allosteric modulators, duplicate retest, confirmation, HEK293 cells, Fluo-4 calcium flux; shares compounds with MrgX1 PAM; Fluo-4 calcium fluorescence, FDSS; activation (ratio percentage), % at 10 µM; 1,200 tested, 13% active; AID 602413, 2012;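 active means ratio at least 3 SD above the weak peptide control, stable starting fluorescence, no direct agonism earlier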;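 further: compound followed by low BAM8-22 agonist challenge near EC20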
HEK293 Ca flux: nonspecific calcium signal in parental HEK293, confirmation, counter-screen for MrgX1 antagonist project, parental HEK293 cells, Fluo-4 calcium flux. shares compounds with MrgX1 antag. Fluo-4 calcium fluorescence, FDSS. fluorescence ratio F(max-min)/F0 at 10 µM. 4,000 tested, 2% active. AID 624111, 2012;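 active means duplicate-averaged calcium fluorescence ratio at least three times the standard deviation of buffer wells, a nonspecific response in parental cells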
HEK293 Ca counter: calcium response in parental HEK293 cells, primary screen, counter-screen for MrgX1 allosteric activator project, cell-based, Fluo-4 calcium flux, duplicate | 4,000 tested, 0.4% active | Fluo-4 fluorescence ratio; hits give high values | shares compounds with MrgX1 antag | fluorescence ratio F(max-min)/F0 at 10 µM;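 active means calcium fluorescence ratio, averaged over duplicates, at least 3 SD of the buffer-well ratio, meaning a nonspecific response in receptor-free cells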;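 further: untransfected parental HEK293 lacking MrgX1 used as counterscreen for MrgX1 allosteric activators; fluorescence change taken during the second addition on a kinetic imager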
HEK293 Ca cntr2: calcium response in parental HEK293 cells, primary screen, counter-screen for MrgX1 agonist project, cell-based, Fluo-4 calcium flux, duplicate, agonist mode; shares compounds with MrgX1 antag; Fluo-4 calcium fluorescence (FDSS); hits give high values; fluorescence ratio F(max-min)/F0 at 10 µM; 4,000 tested, 8.7% active;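 active means calcium fluorescence ratio at least three times the spread of buffer wells, meaning a non-specific response in parental cells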
Numbers stand for hits. In the library only some 4.5% were active in any assay of this set; here they are far more common.

For COc1ccc(CNC(=O)CCN2C(=O)c3ccccc3C2=O)cc1OC the results were PHOSPHO1 inh inactive, MrgX1 antag inactive, MrgX1 agonist inactive, RGS4 block inactive, MrgX1 PAM inactive and RGS4 pot inactive.
`COc1ccccc1/C=N/NC(=O)CC(=O)NCCc1ccccc1` gave MrgX1 antag inactive, MrgX1 agonist inactive, RGS4 block inactive, MrgX1 PAM inactive and RGS4 pot inactive.
Screening CC(C)(C)C(=O)[C@@H]1[C@@H]2C(=O)N(C3CCCCC3)C(=O)[C@@H]2[C@H]2c3ccccc3C=CN12 returned PHOSPHO1 inh inactive, MrgX1 antag inactive, MrgX1 agonist inactive, MrgX1 PAM 7, MrgX1 PAM conf inactive, HEK293 Ca flux inactive, HEK293 Ca counter inactive and HEK293 Ca cntr2 inactive.
`NC(=O)c1c(NC(=O)C2c3ccccc3Oc3ccccc32)sc2c1CCCCC2` gave PHOSPHO1 inh inactive, MrgX1 antag inactive, MrgX1 agonist inactive, RGS4 block inactive, MrgX1 PAM 13, RGS4 pot inactive, MrgX1 PAM conf inactive, HEK293 Ca flux inactive, HEK293 Ca counter inactive and HEK293 Ca cntr2 inactive.
Screening CC(=O)Cc1nsc(NC(=O)c2ccc(-c3cc(Cl)ccc3Cl)o2)n1 returned PHOSPHO1 inh inactive, MrgX1 antag inactive, MrgX1 agonist inactive, RGS4 block inactive, MrgX1 PAM 40, RGS4 pot inactive, MrgX1 PAM conf 32%, HEK293 Ca flux inactive, HEK293 Ca counter inactive and HEK293 Ca cntr2 inactive.
For CCCOc1ncnc2c1[nH]c1ccccc12 the results were PHOSPHO1 inh inactive, MrgX1 antag inactive, MrgX1 agonist inactive, RGS4 block inactive, MrgX1 PAM inactive and RGS4 pot inactive.
`CC(/C=N/n1c(-c2ccc(C)cc2)n[nH]c1=S)=C\c1ccco1` gave PHOSPHO1 inh inactive, MrgX1 antag inactive, MrgX1 agonist inactive, RGS4 block inactive, MrgX1 PAM inactive and RGS4 pot inactive.
For CC(=O)N1CCN(C2c3cccc4cccc(c34)C2NS(=O)(=O)c2ccccc2)CC1 (stereo not drawn) the results were PHOSPHO1 inh inactive, MrgX1 antag inactive, MrgX1 agonist inactive, RGS4 block inactive, MrgX1 PAM inactive and RGS4 pot inactive.
Screening CCN(CC)S(=O)(=O)c1cc(Br)c(C)cc1OC returned PHOSPHO1 inh inactive, MrgX1 antag inactive, MrgX1 agonist inactive, RGS4 block inactive, MrgX1 PAM 8.6, RGS4 pot inactive, MrgX1 PAM conf inactive, HEK293 Ca flux inactive, HEK293 Ca counter inactive and HEK293 Ca cntr2 inactive.
`CCO[C@H]1OC(C(=O)O)=C[C@@H](c2ccc3c(c2)OCO3)[C@@H]1CCCO` gave PHOSPHO1 inh inactive, MrgX1 antag inactive, MrgX1 agonist inactive, RGS4 block inactive, MrgX1 PAM inactive and RGS4 pot inactive.
CC1CC(C)CN(CCCNC(=O)CN2C(=O)CSc3ccc(S(=O)(=O)N4CCCCC4)cc32)C1 (stereo not drawn) was read as PHOSPHO1 inh inactive, MrgX1 antag inactive, MrgX1 agonist inactive, RGS4 block inactive, MrgX1 PAM inactive and RGS4 pot inactive.
Screening COc1ccc(OC)c(CN2CCN(C(=O)c3cccc(S(=O)(=O)Nc4ccccc4OC)c3)CC2)c1 returned MrgX1 antag inactive, MrgX1 agonist inactive, RGS4 block inactive, MrgX1 PAM inactive and RGS4 pot inactive.
O=C(O)C1CCCN(S(=O)(=O)c2ccc(Br)s2)C1 (stereo not drawn) was read as PHOSPHO1 inh inactive, MrgX1 antag inactive, MrgX1 agonist inactive, RGS4 block inactive, MrgX1 PAM 6.6, RGS4 pot inactive, MrgX1 PAM conf inactive, HEK293 Ca flux inactive, HEK293 Ca counter inactive and HEK293 Ca cntr2 inactive.
`CCn1c(SCC(=O)Nc2nc(C)c(C)s2)nc2cccnc21` gave PHOSPHO1 inh inactive, MrgX1 antag inactive, MrgX1 agonist inactive, RGS4 block inactive, MrgX1 PAM inactive and RGS4 pot inactive.
For Cn1c2c(c3ccccc31)CCN=C2c1ccccc1 the results were MrgX1 antag inactive, MrgX1 agonist inactive, RGS4 block inactive, MrgX1 PAM inactive and RGS4 pot inactive.
For O=C(c1ccc(Br)o1)N1CCN(c2ncccn2)CC1 the results were PHOSPHO1 inh inactive, MrgX1 antag inactive, MrgX1 agonist inactive, RGS4 block inactive, MrgX1 PAM inactive and RGS4 pot inactive.
`COC(=O)c1nnn(-c2cccc(Cl)c2)c1C(=O)OC` gave PHOSPHO1 inh inactive, MrgX1 antag inactive, MrgX1 agonist inactive, RGS4 block inactive, MrgX1 PAM inactive and RGS4 pot inactive.
Screening COc1ccc(-c2cc(C(=O)Nc3c(F)cc(F)cc3Br)no2)cc1 returned PHOSPHO1 inh inactive, MrgX1 antag inactive, MrgX1 agonist inactive, RGS4 block inactive, MrgX1 PAM 8.9, RGS4 pot inactive, MrgX1 PAM conf inactive, HEK293 Ca flux inactive, HEK293 Ca counter inactive and HEK293 Ca cntr2 inactive.
For O=C(CSc1nc2ccccc2[nH]1)NCc1ccc(F)cc1 the results were PHOSPHO1 inh inactive, MrgX1 antag inactive, MrgX1 agonist inactive, RGS4 block inactive, MrgX1 PAM 9.5, RGS4 pot inactive, MrgX1 PAM conf inactive, HEK293 Ca flux inactive, HEK293 Ca counter inactive and HEK293 Ca cntr2 inactive.
`COC(=O)c1cccc(C(=O)N2CCC(CO)(Cc3ccccc3Cl)CC2)c1` gave PHOSPHO1 inh inactive, MrgX1 antag inactive, MrgX1 agonist inactive, RGS4 block inactive, MrgX1 PAM 9.9, RGS4 pot inactive, MrgX1 PAM conf inactive, HEK293 Ca flux inactive, HEK293 Ca counter inactive and HEK293 Ca cntr2 inactive.
